Test results reported in PubChem BioAssay AID2204 (Vanderbilt High Throughput Screening Facility, 2009).

Experiments:
Test in all cases: muscarinic M1-M5 subtype PAM potency panel, profiling panel, selectivity assay for M5 allosteric modulator project, cell-based, calcium flux (AID 2204)
Details in all cases: CHO-K1 mAChR panel, Fluo-4 calcium flux, ACh EC20
[1] = molecular target: Muscarinic acetylcholine receptor M5 (Homo sapiens) (UniProt P08912)
Summary of the method: (§1)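 system = transfected CHO-K1 cells | measured by = calcium mobilization signal | incubation = 1.5 min compound pre-incubation, 50 s agonist exposure, 25 °C | read-out = EC50 from signal normalized to maximal acetylcholine response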

[2] = molecular target: Muscarinic acetylcholine receptor M3 (Homo sapiens) (UniProt P20309)
Chain of Muscarinic acetylcholine receptor M3 (Homo sapiens) (P20309 whole entry, looked up): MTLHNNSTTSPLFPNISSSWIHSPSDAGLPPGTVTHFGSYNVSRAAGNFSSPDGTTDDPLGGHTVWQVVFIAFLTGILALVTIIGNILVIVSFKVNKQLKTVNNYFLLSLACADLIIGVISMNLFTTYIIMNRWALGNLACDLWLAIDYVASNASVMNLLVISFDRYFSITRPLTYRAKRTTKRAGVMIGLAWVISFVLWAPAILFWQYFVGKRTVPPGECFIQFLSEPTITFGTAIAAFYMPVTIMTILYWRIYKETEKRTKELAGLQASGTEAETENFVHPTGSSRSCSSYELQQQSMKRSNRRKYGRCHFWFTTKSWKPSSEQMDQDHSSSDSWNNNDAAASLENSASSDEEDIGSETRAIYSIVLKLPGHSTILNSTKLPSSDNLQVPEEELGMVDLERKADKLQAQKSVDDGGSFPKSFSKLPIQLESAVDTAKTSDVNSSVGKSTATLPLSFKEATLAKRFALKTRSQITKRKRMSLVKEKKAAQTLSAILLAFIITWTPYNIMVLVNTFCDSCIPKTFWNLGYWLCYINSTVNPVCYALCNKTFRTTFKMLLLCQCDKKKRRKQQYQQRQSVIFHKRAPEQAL
Summary of the method: as §1

[3] = molecular target: Muscarinic acetylcholine receptor M1 (Rattus norvegicus) (UniProt P08482)
Chain of Muscarinic acetylcholine receptor M1 (Rattus norvegicus) (P08482 whole entry, looked up): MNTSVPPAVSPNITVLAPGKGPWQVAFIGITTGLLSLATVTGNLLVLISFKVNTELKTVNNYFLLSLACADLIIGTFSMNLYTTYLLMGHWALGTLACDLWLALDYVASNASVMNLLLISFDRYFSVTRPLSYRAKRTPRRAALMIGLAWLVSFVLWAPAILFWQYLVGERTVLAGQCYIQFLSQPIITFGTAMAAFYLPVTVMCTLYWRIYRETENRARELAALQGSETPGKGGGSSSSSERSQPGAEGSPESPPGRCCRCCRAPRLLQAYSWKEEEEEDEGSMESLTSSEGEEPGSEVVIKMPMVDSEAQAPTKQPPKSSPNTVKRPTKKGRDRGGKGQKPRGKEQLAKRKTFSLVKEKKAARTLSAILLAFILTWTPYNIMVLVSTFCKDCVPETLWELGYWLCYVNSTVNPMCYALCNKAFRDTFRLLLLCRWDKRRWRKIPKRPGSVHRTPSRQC
Summary of the method: as §1

Chain of Muscarinic acetylcholine receptor M5 (Homo sapiens) (P08912 whole entry, looked up): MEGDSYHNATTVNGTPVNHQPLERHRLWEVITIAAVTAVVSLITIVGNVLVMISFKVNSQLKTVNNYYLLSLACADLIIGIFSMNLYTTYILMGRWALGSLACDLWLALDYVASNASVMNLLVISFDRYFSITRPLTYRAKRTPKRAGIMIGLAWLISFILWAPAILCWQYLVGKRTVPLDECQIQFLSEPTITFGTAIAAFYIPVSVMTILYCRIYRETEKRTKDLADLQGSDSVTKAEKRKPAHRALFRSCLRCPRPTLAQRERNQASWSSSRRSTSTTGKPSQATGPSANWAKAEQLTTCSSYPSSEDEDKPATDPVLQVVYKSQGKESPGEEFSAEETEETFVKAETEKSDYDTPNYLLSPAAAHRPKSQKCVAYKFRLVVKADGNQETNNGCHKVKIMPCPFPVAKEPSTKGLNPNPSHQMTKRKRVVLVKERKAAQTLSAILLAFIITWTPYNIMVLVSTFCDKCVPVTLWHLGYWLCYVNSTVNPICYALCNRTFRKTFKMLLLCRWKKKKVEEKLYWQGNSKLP

| Structure (SMILES) | EC50 [1] | EC50 [2] | EC50 [3] |
| --- | --- | --- | --- |
| O=C1C(=O)N(Cc2ccc(-c3ccccc3)cc2)c2ccc(OC(F)(F)F)cc21 | 2.66 µM |  |  |
| O=C1C(=O)N(Cc2ccc(Oc3ccccc3)cc2)c2ccc(OC(F)(F)F)cc21 | 1.92 µM |  |  |
| O=C1C(=O)N(Cc2ccc(-c3ccc(Cl)nc3)cc2)c2ccc(OC(F)(F)F)cc21 | 4.83 µM |  |  |
| COc1ccc(CN2C(=O)C(=O)c3ccc(OC(F)(F)F)cc32)cc1 | 5.68 µM | 10.3 µM |  |
| Cn1cc(-c2ccc(CN3C(=O)C(=O)c4cc(OC(F)(F)F)ccc43)cc2)cn1 | 3.26 µM |  |  |
| O=C1C(=O)N(Cc2ccc(Br)cc2)c2ccccc21 | 4.08 µM | 6.38 µM | 6.04 µM |
| COc1ccc(CN2C(=O)C(=O)c3cc(OC(F)(F)F)ccc32)cc1 | 1.16 µM | 109 µM |  |
| O=C1C(=O)N(Cc2ccc(-c3ccc(F)nc3)cc2)c2ccc(OC(F)(F)F)cc21 | 3.59 µM |  |  |
| COc1ccccc1-c1ccc(CN2C(=O)C(=O)c3cc(OC(F)(F)F)ccc32)cc1 | 3.86 µM |  |  |
| O=C1C(=O)N(Cc2ccc(-c3ccsc3)cc2)c2ccc(OC(F)(F)F)cc21 | 2.77 µM |  |  |
| O=C1C(=O)N(Cc2ccc(-c3ccccc3)cc2)c2cc(OC(F)(F)F)ccc21 | 2.65 µM | 3.07 µM |  |
